# According to ChEMBL document CHEMBL5260840 (J Med Chem, 2019):
# Calls of active or inactive are those of the source. The rule behind the calls is not given here.
# Columns and labels:
# Format in all cases: cell-based
# [1] = target: T1, DDB1- and CUL4-associated factor 15/Bromodomain-containing protein 7 (Homo sapiens) (UniProt Q9NPI1+Q66K64); test: PROTAC activity at DCAF15/BRD7 in human HeLa cells assessed as remaining BRD7 protein level at 1 uM incubated for 16 hrs by Western blot analysis relative to control
# T1 sequence (Q66K64 whole entry, looked up): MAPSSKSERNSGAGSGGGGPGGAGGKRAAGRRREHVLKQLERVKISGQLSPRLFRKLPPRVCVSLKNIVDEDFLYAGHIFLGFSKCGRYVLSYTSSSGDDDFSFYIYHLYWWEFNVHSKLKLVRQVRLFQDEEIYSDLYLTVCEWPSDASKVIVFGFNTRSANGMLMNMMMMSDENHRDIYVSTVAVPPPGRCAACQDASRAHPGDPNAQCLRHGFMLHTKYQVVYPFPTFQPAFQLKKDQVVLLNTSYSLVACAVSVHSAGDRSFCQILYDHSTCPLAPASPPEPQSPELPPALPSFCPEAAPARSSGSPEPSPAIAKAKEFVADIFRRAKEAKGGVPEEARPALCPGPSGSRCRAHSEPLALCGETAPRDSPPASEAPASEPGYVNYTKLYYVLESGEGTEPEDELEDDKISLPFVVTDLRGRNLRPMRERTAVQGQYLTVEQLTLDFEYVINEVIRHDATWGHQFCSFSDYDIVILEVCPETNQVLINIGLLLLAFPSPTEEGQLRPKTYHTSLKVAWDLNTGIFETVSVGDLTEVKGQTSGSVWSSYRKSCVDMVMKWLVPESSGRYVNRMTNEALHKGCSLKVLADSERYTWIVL
# T1 sequence (Q9NPI1 whole entry, looked up): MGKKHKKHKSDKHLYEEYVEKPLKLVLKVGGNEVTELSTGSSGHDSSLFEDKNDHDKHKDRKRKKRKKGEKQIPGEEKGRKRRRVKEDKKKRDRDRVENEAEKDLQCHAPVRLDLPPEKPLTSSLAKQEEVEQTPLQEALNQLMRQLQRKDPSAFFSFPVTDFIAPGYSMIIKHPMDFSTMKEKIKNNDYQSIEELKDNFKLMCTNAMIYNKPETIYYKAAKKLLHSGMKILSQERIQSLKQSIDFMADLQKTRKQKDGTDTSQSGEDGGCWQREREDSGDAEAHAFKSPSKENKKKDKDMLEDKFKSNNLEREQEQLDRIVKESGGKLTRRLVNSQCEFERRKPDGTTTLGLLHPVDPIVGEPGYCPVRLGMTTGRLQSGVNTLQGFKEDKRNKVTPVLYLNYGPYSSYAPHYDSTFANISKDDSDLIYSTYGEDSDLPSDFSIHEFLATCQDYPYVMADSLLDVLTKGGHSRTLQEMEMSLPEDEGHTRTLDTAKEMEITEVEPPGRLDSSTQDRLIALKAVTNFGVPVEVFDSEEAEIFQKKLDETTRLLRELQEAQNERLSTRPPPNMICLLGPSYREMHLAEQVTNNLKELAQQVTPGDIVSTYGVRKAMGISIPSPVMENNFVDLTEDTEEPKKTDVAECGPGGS
# [2] = target: T2, DDB1- and CUL4-associated factor 15/Bromodomain-containing protein 9 (Homo sapiens) (UniProt Q9H8M2+Q66K64); test: PROTAC activity at DCAF15/BRD9 in human HeLa cells assessed as remaining BRD9 protein level at 1 uM incubated for 4 hrs by Western blot analysis relative to control
# T2 sequence (Q66K64 whole entry, looked up): as the sequence (Q66K64 whole entry, looked up) above
# T2 sequence (Q9H8M2 whole entry, looked up): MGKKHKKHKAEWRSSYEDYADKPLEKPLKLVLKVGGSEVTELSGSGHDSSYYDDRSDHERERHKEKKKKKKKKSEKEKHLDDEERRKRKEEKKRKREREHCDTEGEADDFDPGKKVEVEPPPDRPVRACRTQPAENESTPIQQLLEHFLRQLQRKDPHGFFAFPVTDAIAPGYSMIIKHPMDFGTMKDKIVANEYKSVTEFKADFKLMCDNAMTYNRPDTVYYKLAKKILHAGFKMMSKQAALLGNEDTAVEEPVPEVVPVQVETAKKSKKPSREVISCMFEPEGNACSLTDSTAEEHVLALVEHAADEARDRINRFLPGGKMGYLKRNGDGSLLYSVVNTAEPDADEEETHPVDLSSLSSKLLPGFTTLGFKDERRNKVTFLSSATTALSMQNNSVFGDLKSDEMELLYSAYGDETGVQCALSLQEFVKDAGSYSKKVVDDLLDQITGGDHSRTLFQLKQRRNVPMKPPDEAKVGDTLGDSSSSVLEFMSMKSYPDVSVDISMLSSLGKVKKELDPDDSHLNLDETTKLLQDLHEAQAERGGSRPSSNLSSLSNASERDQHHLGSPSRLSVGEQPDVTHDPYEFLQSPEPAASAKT
# [3] = target: T2, DDB1- and CUL4-associated factor 15/Bromodomain-containing protein 9 (Homo sapiens); test: PROTAC activity at DCAF15/BRD9 in human HeLa cells assessed as remaining BRD9 protein level at 1 uM incubated for 16 hrs by Western blot analysis relative to control
# [4] = target: T1, DDB1- and CUL4-associated factor 15/Bromodomain-containing protein 7 (Homo sapiens); test: PROTAC activity at DCAF15/BRD7 in human HeLa cells assessed as remaining BRD7 protein level at 1 uM incubated for 4 hrs by Western blot analysis relative to control
# [5] = target: T3, Protein cereblon/Bromodomain-containing protein 7 (Homo sapiens) (UniProt Q9NPI1+Q96SW2); test: PROTAC activity at CRBN/BRD7 in human HeLa cells assessed as remaining BRD7 protein level at 1 uM incubated for 16 hrs by Western blot analysis relative to control
# T3 sequence (Q96SW2 whole entry, looked up): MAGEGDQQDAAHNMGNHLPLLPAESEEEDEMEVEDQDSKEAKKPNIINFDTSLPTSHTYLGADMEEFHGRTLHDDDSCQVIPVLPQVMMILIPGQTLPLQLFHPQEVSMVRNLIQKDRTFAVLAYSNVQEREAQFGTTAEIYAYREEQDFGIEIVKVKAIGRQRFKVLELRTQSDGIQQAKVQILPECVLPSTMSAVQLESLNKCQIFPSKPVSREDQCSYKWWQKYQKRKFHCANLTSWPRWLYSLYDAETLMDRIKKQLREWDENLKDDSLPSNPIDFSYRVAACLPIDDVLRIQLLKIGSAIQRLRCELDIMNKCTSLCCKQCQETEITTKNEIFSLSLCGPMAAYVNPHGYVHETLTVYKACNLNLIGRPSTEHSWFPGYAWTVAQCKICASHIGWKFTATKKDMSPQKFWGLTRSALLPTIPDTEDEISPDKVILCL
# T3 sequence (Q9NPI1 whole entry, looked up): as the sequence (Q9NPI1 whole entry, looked up) above
# Method in brief: (§1)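 HeLa cells given 1 µM compound for 16 h before harvest. BRD9, BRD7 and β-actin detected by Western blot; band intensities quantified.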
# [6] = target: T3, Protein cereblon/Bromodomain-containing protein 7 (Homo sapiens); test: PROTAC activity at CRBN/BRD7 in human HeLa cells assessed as remaining BRD7 protein level at 1 uM incubated for 4 hrs by Western blot analysis relative to control
# Method in brief: (§2)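 Cells given 1 µM compound before harvest: HeLa 4 h, RI-1 2 h and 8 h. BRD9, BRD7 and β-actin detected by Western blot; band intensities quantified.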
# [7] = target: T4, Protein cereblon/Bromodomain-containing protein 9 (Homo sapiens) (UniProt Q9H8M2+Q96SW2); test: PROTAC activity at CRBN/BRD9 in human HeLa cells assessed as remaining BRD9 protein level at 1 uM incubated for 4 hrs by Western blot analysis relative to control; method in brief: as §2
# T4 sequence (Q96SW2 whole entry, looked up): as the sequence (Q96SW2 whole entry, looked up) above
# T4 sequence (Q9H8M2 whole entry, looked up): as the sequence (Q9H8M2 whole entry, looked up) above
# [8] = target: T4, Protein cereblon/Bromodomain-containing protein 9 (Homo sapiens); test: PROTAC activity at CRBN/BRD9 in human HeLa cells assessed as remaining BRD9 protein level at 1 uM incubated for 16 hrs by Western blot analysis relative to control; method in brief: as §1
# [9] = target: T5, von Hippel-Lindau disease tumor suppressor/Bromodomain-containing protein 7 (Homo sapiens) (UniProt Q9NPI1+P40337); test: PROTAC activity at VHL/BRD7 in human Ri-1 cells assessed as BRD7 protein degradation at 100 nM incubated for 4 hrs by Western blot analysis
# T5 sequence (P40337 whole entry, looked up): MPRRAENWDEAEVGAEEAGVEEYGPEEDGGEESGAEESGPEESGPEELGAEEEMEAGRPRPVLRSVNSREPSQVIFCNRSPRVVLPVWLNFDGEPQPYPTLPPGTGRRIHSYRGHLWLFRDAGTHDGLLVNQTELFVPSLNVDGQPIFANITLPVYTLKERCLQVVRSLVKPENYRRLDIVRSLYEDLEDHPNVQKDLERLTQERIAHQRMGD
# T5 sequence (Q9NPI1 whole entry, looked up): as the sequence (Q9NPI1 whole entry, looked up) above
# [10] = target: T5, von Hippel-Lindau disease tumor suppressor/Bromodomain-containing protein 7 (Homo sapiens); test: PROTAC activity at VHL/BRD7 in human Ri-1 cells assessed as BRD7 protein degradation at 100 nM incubated for 4 hrs by MS proteomics analysis
# [11] = target: T6, von Hippel-Lindau disease tumor suppressor/Bromodomain-containing protein 9 (Homo sapiens) (UniProt Q9H8M2+P40337); test: PROTAC activity at VHL/BRD9 in human Ri-1 cells assessed as BRD9 protein degradation at 100 nM incubated for 4 hrs by MS proteomics analysis
# T6 sequence (P40337 whole entry, looked up): as the sequence (P40337 whole entry, looked up) above
# T6 sequence (Q9H8M2 whole entry, looked up): as the sequence (Q9H8M2 whole entry, looked up) above
# Method in brief: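 RI-1 cells treated in triplicate with compound (100 nM) or DMSO for 4 h; whole-cell proteome quantified by MS (6273 proteins), fold change versus control with t-test P-values.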
# [12] = target: T6, von Hippel-Lindau disease tumor suppressor/Bromodomain-containing protein 9 (Homo sapiens); test: PROTAC activity at VHL/BRD9 in human Ri-1 cells assessed as BRD9 protein degradation at 100 nM incubated for 4 hrs by Western blot analysis
# Method in brief: (§3)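 Ri-1 cells exposed to compound for the stated time before harvest; BRD9, BRD7 and β-actin measured by Western blot, band intensities quantified and set against DMSO-treated control.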
# [13] = target: T5, von Hippel-Lindau disease tumor suppressor/Bromodomain-containing protein 7 (Homo sapiens); test: PROTAC activity at VHL/BRD7 in human Ri-1 cells assessed as remaining BRD7 protein level at 0.1 nM incubated for 8 hrs by Western blot analysis relative to control
# [14] = target: T6, von Hippel-Lindau disease tumor suppressor/Bromodomain-containing protein 9 (Homo sapiens); test: PROTAC activity at VHL/BRD9 in human Ri-1 cells assessed as remaining BRD9 protein level at 100 nM incubated for 2 hrs by Western blot analysis relative to control; method in brief: as §3
# [15] = target: T5, von Hippel-Lindau disease tumor suppressor/Bromodomain-containing protein 7 (Homo sapiens); test: PROTAC activity at VHL/BRD7 in human Ri-1 cells assessed as remaining BRD7 protein level at 100 nM incubated for 8 hrs by Western blot analysis relative to control; method in brief: as §3
# [16] = target: T6, von Hippel-Lindau disease tumor suppressor/Bromodomain-containing protein 9 (Homo sapiens); test: PROTAC activity at VHL/BRD9 in human Ri-1 cells assessed as remaining BRD9 protein level at 1 uM incubated for 8 hrs by Western blot analysis relative to control; method in brief: as §3
# [17] = target: T6, von Hippel-Lindau disease tumor suppressor/Bromodomain-containing protein 9 (Homo sapiens); test: PROTAC activity at VHL/BRD9 in human Ri-1 cells assessed as remaining BRD9 protein level at 10000 nM incubated for 2 hrs by Western blot analysis relative to control; method in brief: as §3
# [18] = target: T6, von Hippel-Lindau disease tumor suppressor/Bromodomain-containing protein 9 (Homo sapiens); test: PROTAC activity at VHL/BRD9 in human Ri-1 cells assessed as remaining BRD9 protein level at 100 nM incubated for 8 hrs by Western blot analysis relative to control; method in brief: as §3
# [19] = target: T6, von Hippel-Lindau disease tumor suppressor/Bromodomain-containing protein 9 (Homo sapiens); test: PROTAC activity at VHL/BRD9 in human Ri-1 cells assessed as remaining BRD9 protein level at 1 nM incubated for 2 hrs by Western blot analysis relative to control; method in brief: as §3
# [20] = target: T5, von Hippel-Lindau disease tumor suppressor/Bromodomain-containing protein 7 (Homo sapiens); test: PROTAC activity at VHL/BRD7 in human Ri-1 cells assessed as remaining BRD7 protein level at 10 nM incubated for 2 hrs by Western blot analysis relative to control
# [21] = target: T5, von Hippel-Lindau disease tumor suppressor/Bromodomain-containing protein 7 (Homo sapiens); test: PROTAC activity at VHL/BRD7 in human Ri-1 cells assessed as remaining BRD7 protein level at 1 nM incubated for 8 hrs by Western blot analysis relative to control
# [22] = target: T5, von Hippel-Lindau disease tumor suppressor/Bromodomain-containing protein 7 (Homo sapiens); test: PROTAC activity at VHL/BRD7 in human Ri-1 cells assessed as remaining BRD7 protein level at 10000 nM incubated for 2 hrs by Western blot analysis relative to control; method in brief: as §3
# [23] = target: T6, von Hippel-Lindau disease tumor suppressor/Bromodomain-containing protein 9 (Homo sapiens); test: PROTAC activity at VHL/BRD9 in human Ri-1 cells assessed as remaining BRD9 protein level at 10 nM incubated for 2 hrs by Western blot analysis relative to control; method in brief: as §3
# [24] = target: T5, von Hippel-Lindau disease tumor suppressor/Bromodomain-containing protein 7 (Homo sapiens); test: PROTAC activity at VHL/BRD7 in human HeLa cells assessed as remaining BRD7 protein level at 1 uM incubated for 4 hrs by Western blot analysis relative to control
# [25] = target: T5, von Hippel-Lindau disease tumor suppressor/Bromodomain-containing protein 7 (Homo sapiens); test: PROTAC activity at VHL/BRD7 in human Ri-1 cells assessed as remaining BRD7 protein level at 1 uM incubated for 2 hrs by Western blot analysis relative to control
# [26] = target: T5, von Hippel-Lindau disease tumor suppressor/Bromodomain-containing protein 7 (Homo sapiens); test: PROTAC activity at VHL/BRD7 in human Ri-1 cells assessed as remaining BRD7 protein level at 100 nM incubated for 2 hrs by Western blot analysis relative to control; method in brief: as §3
# [27] = target: T6, von Hippel-Lindau disease tumor suppressor/Bromodomain-containing protein 9 (Homo sapiens); test: PROTAC activity at VHL/BRD9 in human Ri-1 cells assessed as remaining BRD9 protein level at 1 nM incubated for 8 hrs by Western blot analysis relative to control; method in brief: as §3
# [28] = target: T6, von Hippel-Lindau disease tumor suppressor/Bromodomain-containing protein 9 (Homo sapiens); test: PROTAC activity at VHL/BRD9 in human Ri-1 cells assessed as remaining BRD9 protein level at 0.1 nM incubated for 8 hrs by Western blot analysis relative to control; method in brief: as §3
# [29] = target: T5, von Hippel-Lindau disease tumor suppressor/Bromodomain-containing protein 7 (Homo sapiens); test: PROTAC activity at VHL/BRD7 in human Ri-1 cells assessed as remaining BRD7 protein level at 1 nM incubated for 2 hrs by Western blot analysis relative to control
# [30] = target: T5, von Hippel-Lindau disease tumor suppressor/Bromodomain-containing protein 7 (Homo sapiens); test: PROTAC activity at VHL/BRD7 in human Ri-1 cells assessed as remaining BRD7 protein level at 10 nM incubated for 8 hrs by Western blot analysis relative to control; method in brief: as §3
# [31] = target: T6, von Hippel-Lindau disease tumor suppressor/Bromodomain-containing protein 9 (Homo sapiens); test: PROTAC activity at VHL/BRD9 in human Ri-1 cells assessed as remaining BRD9 protein level at 1 uM incubated for 2 hrs by Western blot analysis relative to control; method in brief: as §3
# [32] = target: T6, von Hippel-Lindau disease tumor suppressor/Bromodomain-containing protein 9 (Homo sapiens); test: PROTAC activity at VHL/BRD9 in human Ri-1 cells assessed as remaining BRD9 protein level at 10 nM incubated for 8 hrs by Western blot analysis relative to control; method in brief: as §3
# [33] = target: T5, von Hippel-Lindau disease tumor suppressor/Bromodomain-containing protein 7 (Homo sapiens); test: PROTAC activity at VHL/BRD7 in human Ri-1 cells assessed as remaining BRD7 protein level at 1 uM incubated for 8 hrs by Western blot analysis relative to control
# [34] = target: T6, von Hippel-Lindau disease tumor suppressor/Bromodomain-containing protein 9 (Homo sapiens); test: PROTAC activity at VHL/BRD9 in human HeLa cells assessed as remaining BRD9 protein level at 1 uM incubated for 16 hrs by Western blot analysis relative to control
# Method in brief: (§4)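 HeLa cells treated with compound for the stated time before harvest; BRD9, BRD7 and β-actin detected by Western blot with β-actin loading control; band intensities quantified.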
# [35] = target: T6, von Hippel-Lindau disease tumor suppressor/Bromodomain-containing protein 9 (Homo sapiens); test: PROTAC activity at VHL/BRD9 in human HeLa cells assessed as protein degradation at 1 uM incubated for 16 hrs by Western blot analysis relative to control; method in brief: as §4
# [36] = target: T5, von Hippel-Lindau disease tumor suppressor/Bromodomain-containing protein 7 (Homo sapiens); test: PROTAC activity at VHL/BRD7 in human HeLa cells assessed as protein degradation at 1 uM incubated for 4 hrs by Western blot analysis relative to control
# [37] = target: T6, von Hippel-Lindau disease tumor suppressor/Bromodomain-containing protein 9 (Homo sapiens); test: PROTAC activity at VHL/BRD9 in human HeLa cells assessed as protein degradation at 1 uM incubated for 4 hrs by Western blot analysis relative to control; method in brief: as §4
# [38] = target: T5, von Hippel-Lindau disease tumor suppressor/Bromodomain-containing protein 7 (Homo sapiens); test: PROTAC activity at VHL/BRD7 in human HeLa cells assessed as protein degradation at 1 uM incubated for 16 hrs by Western blot analysis relative to control
# [39] = target: T5, von Hippel-Lindau disease tumor suppressor/Bromodomain-containing protein 7 (Homo sapiens); test: PROTAC activity at VHL/BRD7 in human HeLa cells assessed as remaining BRD7 protein level at 1 uM incubated for 16 hrs by Western blot analysis relative to control
smiles,measurement,setting,value
COc1cc(-c2cn(C)c(=O)c3cnccc23)cc(OC)c1CN1CCN(CCOCCOCC(=O)NCc2ccc(S(=O)(=O)Nc3cccc4c(Cl)c[nH]c34)cc2)CC1,Activity,[1],86%
same,Activity,[2],125%
same,Activity,[3],81%
same,Activity,[4],101%
COc1cc(-c2cn(C)c(=O)c3cnccc23)cc(OC)c1CN1CCN(CCOCCOCCOCCOCC(=O)NCc2ccc(S(=O)(=O)Nc3cccc4c(Cl)c[nH]c34)cc2)CC1,Activity,[1],86%
same,Activity,[2],126%
same,Activity,[3],86%
same,Activity,[4],81%
COc1cc(-c2cn(C)c(=O)c3cnccc23)cc(OC)c1CN1CCN(CCOCCOCCOCCOCC(=O)NCCNc2cccc3c2C(=O)N(C2CCC(=O)NC2=O)C3=O)CC1 (centres undefined),Activity,[5],94%
same,Activity,[6],106%
same,Activity,[7],19%
same,Activity,[8],11%
COc1cc(-c2cn(C)c(=O)c3cnccc23)cc(OC)c1CN1CCN(CCCCCOc2cc(-c3scnc3C)ccc2CNC(=O)[C@@H]2C[C@H](O)CN2C(=O)[C@@H](NC(=O)C2(F)CC2)C(C)(C)C)CC1,Activity,[9],inactive
same,Activity,[10],inactive
same,Activity,[11],inactive
same,Activity,[12],inactive
COc1cc(-c2cn(C)c(=O)c3cnccc23)cc(OC)c1CN1CCN(CCOCCOc2cc(-c3scnc3C)ccc2CNC(=O)[C@@H]2C[C@@H](O)CN2C(=O)[C@@H](NC(=O)C2(F)CC2)C(C)(C)C)CC1,Activity,[13],155%
same,Activity,[14],50%
same,Activity,[15],152%
same,Activity,[16],6%
same,Activity,[17],66%
same,Activity,[18],63%
same,Activity,[19],110%
same,Activity,[20],123%
same,Activity,[21],155%
same,Activity,[22],33%
same,Activity,[23],113%
same,Activity,[24],8%
same,Activity,[25],63%
same,Activity,[26],75%
same,Activity,[27],109%
same,Activity,[28],117%
same,Activity,[29],101%
same,Activity,[30],155%
same,Activity,[31],44%
same,Activity,[32],103%
same,Activity,[33],8%
COc1cc(-c2cn(C)c(=O)c3cnccc23)cc(OC)c1CN1CCN(CCOCCOCCOCCOCC(=O)N[C@H](C(=O)N2C[C@H](O)C[C@H]2C(=O)NCc2ccc(-c3scnc3C)cc2)C(C)(C)C)CC1,Activity,[34],78%
same,Activity,[35],30%
same,Activity,[36],20%
same,Activity,[37],20%
same,Activity,[38],30%
same,Activity,[24],81%
same,Activity,[39],73%
